According to ChEMBL document CHEMBL1134485, “Diguanidino and "reversed" diamidino 2,5-diarylfurans as antimicrobial agents” (2001):

Columns and labels:
[1] = tested on: Aspergillus fumigatus; assay: In vitro minimum fungicidal concentration required to inhibit Aspergillus fumigatus(MFC); assay type: functional
Outline: (§1)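 Mould MFC: 100 µL aliquots from macrodilution tubes (RPMI 1640/MOPS pH 7.0, 0.5 × 10³ to 2.5 × 10³ CFU/mL conidial inoculum, 30 °C, 48-72 h, drug 100 to 0.09 µg/mL) showing complete growth inhibition plated on Sabouraud agar; MFC taken as lowest drug concentration giving three or fewer colonies.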

[2] = tested on: Aspergillus fumigatus; assay: Antimicrobial activity against Aspergillus fumigatus (MIC); assay type: functional
[3] = tested on: Candida albicans; assay: In vitro minimum fungicidal concentration against Candida albicans.; assay type: functional
Outline: (§2)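 Yeast MFC: after broth macrodilution (RPMI 1640/MOPS pH 7.0, 0.5 × 10³ to 2.5 × 10³ CFU/mL, 35 °C, 48 h or 72 h for C. neoformans, drug 100 to 0.09 µg/mL), 100 µL from tubes with complete inhibition plated on Sabouraud agar; lowest concentration yielding three or fewer colonies recorded.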

[4] = tested on: Candida albicans; assay: In vitro minimum inhibitory concentration against Candida albicans.; assay type: functional
[5] = tested on: Mycobacterium tuberculosis; assay: In vitro minimum inhibitory concentration required to inhibit Mycobacterium tuberculosis; assay type: functional
Outline: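 M. tuberculosis H37Rv grown in BACTEC 12B medium; fluorometric broth microdilution (Microplate Alamar Blue Assay). […] MIC = lowest concentration reducing relative fluorescence units by ≥90% relative to control culture. Testing done by TAACF.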

[6] = tested on: Nucleic Acid
[7] = tested on: Nucleic Acid; remark: listed apart in the source
[8] = tested on: Aspergillus fumigatus; assay: Minimum inhibitory concentration required to inhibit 100% inoculum of Aspergillus fumigatus 119.00; assay type: functional
[9] = tested on: Aspergillus fumigatus; assay: Minimum inhibitory concentration required to inhibit 100% inoculum of Aspergillus fumigatus 153.90; assay type: functional
[10] = tested on: Aspergillus fumigatus; assay: Minimum inhibitory concentration required to inhibit 100% inoculum of Aspergillus fumigatus 165.86; assay type: functional
[11] = tested on: Aspergillus fumigatus; assay: Minimum inhibitory concentration required to inhibit 100% inoculum of Aspergillus fumigatus 168.95; assay type: functional
[12] = tested on: Aspergillus fumigatus; assay: Minimum inhibitory concentration required to inhibit 100% inoculum of Aspergillus fumigatus 182.99; assay type: functional
[13] = tested on: Aspergillus fumigatus; assay: Minimum inhibitory concentration required to inhibit 80% inoculum of Aspergillus fumigatus 119.00; assay type: functional
[14] = tested on: Aspergillus fumigatus; assay: Minimum inhibitory concentration required to inhibit 80% inoculum of Aspergillus fumigatus 153.90; assay type: functional
[15] = tested on: Aspergillus fumigatus; assay: Minimum inhibitory concentration required to inhibit 80% inoculum of Aspergillus fumigatus 165.86; assay type: functional
[16] = tested on: Aspergillus fumigatus; assay: Minimum inhibitory concentration required to inhibit 80% inoculum of Aspergillus fumigatus 168.95; assay type: functional
[17] = tested on: Aspergillus fumigatus; assay: Minimum inhibitory concentration required to inhibit 80% inoculum of Aspergillus fumigatus 182.99; assay type: functional
[18] = tested on: Aspergillus fumigatus; assay: Minimum fungicidal concentration against Aspergillus fumigatus 168.95; assay type: functional; outline: as §1
[19] = tested on: Aspergillus fumigatus; assay: Minimum fungicidal concentration against Aspergillus fumigatus 182.99; assay type: functional; outline: as §1
[20] = tested on: Aspergillus flavus; assay: Minimum fungicidal concentration against Aspergillus flavus 107.96; assay type: functional; outline: as §1
[21] = tested on: Aspergillus flavus; assay: Minimum fungicidal concentration against Aspergillus flavus 141.88; assay type: functional; outline: as §1
[22] = tested on: Aspergillus flavus; assay: Minimum fungicidal concentration against Aspergillus flavus 194.99; assay type: functional; outline: as §1
[23] = tested on: Aspergillus fumigatus; assay: Minimum fungicidal concentration against Aspergillus fumigatus 119.00; assay type: functional; outline: as §1
[24] = tested on: Aspergillus fumigatus; assay: Minimum fungicidal concentration against Aspergillus fumigatus 153.90; assay type: functional; outline: as §1
[25] = tested on: Aspergillus fumigatus; assay: Minimum fungicidal concentration against Aspergillus fumigatus 165.86; assay type: functional; outline: as §1
[26] = tested on: Aspergillus flavus; assay: Minimum inhibitory concentration required to inhibit 100% inoculum of Aspergillus flavus 107.96; assay type: functional
[27] = tested on: Aspergillus flavus; assay: Minimum inhibitory concentration required to inhibit 100% inoculum of Aspergillus flavus 141.88; assay type: functional
[28] = tested on: Aspergillus flavus; assay: Minimum inhibitory concentration required to inhibit 100% inoculum of Aspergillus flavus 194.99; assay type: functional
[29] = tested on: Aspergillus flavus; assay: Minimum inhibitory concentration required to inhibit 80% inoculum of Aspergillus flavus 107.96; assay type: functional
[30] = tested on: Aspergillus flavus; assay: Minimum inhibitory concentration required to inhibit 80% inoculum of Aspergillus flavus 141.88; assay type: functional
[31] = tested on: Aspergillus flavus; assay: Minimum inhibitory concentration required to inhibit 80% inoculum of Aspergillus flavus 194.99; assay type: functional
[32] = tested on: Candida albicans; assay: Minimum fungicidal concentration against Candida albicans 126.97; assay type: functional; outline: as §2
[33] = tested on: Candida albicans; assay: Minimum fungicidal concentration against Candida albicans 149.97; assay type: functional; outline: as §2
[34] = tested on: Candida albicans; assay: Minimum fungicidal concentration against Candida albicans 156.97; assay type: functional; outline: as §2
[35] = tested on: Candida albicans; assay: Minimum fungicidal concentration against Candida albicans 159.95; assay type: functional; outline: as §2
[36] = tested on: Candida albicans; assay: Minimum fungicidal concentration against Candida albicans A39; assay type: functional; outline: as §2
[37] = tested on: Candida albicans; assay: Minimum fungicidal concentration against Candida albicans 116.98; assay type: functional; outline: as §2
[38] = tested on: Candida albicans; assay: Minimum fungicidal concentration against Candida albicans 117.00; assay type: functional; outline: as §2
[39] = tested on: Candida albicans; assay: Minimum inhibitory concentration required to inhibit 80% inoculum of Candida albicans 149.97; assay type: functional
Outline: (§3)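 Broth macrodilution following NCCLS M27-T, drug dilutions 100 to 0.09 µg/mL, in RPMI 1640 with glutamine, no bicarbonate, buffered to pH 7.0 with 0.165 M MOPS. Inoculum grown at 35 °C, adjusted to 0.5 × 10³ to 2.5 × 10³ CFU/mL, incubated at 35 °C and read at 48 h. MIC80 is the lowest concentration giving […] visual turbidity relative to the growth-control tube.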

[40] = tested on: Candida albicans; assay: Minimum inhibitory concentration required to inhibit 80% inoculum of Candida albicans 156.97; assay type: functional; outline: as §3
[41] = tested on: Candida albicans; assay: Minimum inhibitory concentration required to inhibit 80% inoculum of Candida albicans 159.95; assay type: functional; outline: as §3
[42] = tested on: Candida albicans; assay: Minimum inhibitory concentration required to inhibit 80% inoculum of Candida albicans A39; assay type: functional; outline: as §3
[43] = tested on: Cryptococcus neoformans; assay: Minimum inhibitory concentration required to inhibit 100% inoculum of Cryptococcus neoformans H99; assay type: functional
[44] = tested on: Candida albicans; assay: Minimum inhibitory concentration required to inhibit 100% inoculum of Candida albicans 116.98; assay type: functional
[45] = tested on: Candida albicans; assay: Minimum inhibitory concentration required to inhibit 100% inoculum of Candida albicans 117.00; assay type: functional
[46] = tested on: Candida albicans; assay: Minimum inhibitory concentration required to inhibit 100% inoculum of Candida albicans 126.97; assay type: functional
[47] = tested on: Candida albicans; assay: Minimum inhibitory concentration required to inhibit 100% inoculum of Candida albicans 149.97; assay type: functional
[48] = tested on: Candida albicans; assay: Minimum inhibitory concentration required to inhibit 100% inoculum of Candida albicans 156.97; assay type: functional
[49] = tested on: Candida albicans; assay: Minimum inhibitory concentration required to inhibit 100% inoculum of Candida albicans 159.95; assay type: functional
[50] = tested on: Candida albicans; assay: Minimum inhibitory concentration required to inhibit 100% inoculum of Candida albicans A39; assay type: functional
[51] = tested on: Candida albicans; assay: Minimum inhibitory concentration required to inhibit 80% inoculum of Candida albicans 116.98; assay type: functional; outline: as §3
[52] = tested on: Candida albicans; assay: Minimum inhibitory concentration required to inhibit 80% inoculum of Candida albicans 117.00; assay type: functional; outline: as §3
[53] = tested on: Candida albicans; assay: Minimum inhibitory concentration required to inhibit 80% inoculum of Candida albicans 126.97; assay type: functional; outline: as §3
[54] = tested on: Cryptococcus neoformans; assay: Minimum fungicidal concentration against Cryptococcus neoformans H99; assay type: functional; outline: as §2
[55] = tested on: Fusarium solani; assay: Minimum fungicidal concentration against Fusarium solani 152.89; assay type: functional; outline: as §1
[56] = tested on: Fusarium solani; assay: Minimum inhibitory concentration required to inhibit 100% inoculum of Fusarium solani 152.89; assay type: functional
[57] = tested on: Fusarium solani; assay: Minimum inhibitory concentration required to inhibit 80% inoculum of Fusarium solani 152.89; assay type: functional
Outline: (§4)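 Mould broth macrodilution, drug dilutions 100 to 0.09 µg/mL, in RPMI 1640 buffered at pH 7.0 with 0.165 M MOPS. Isolates are grown on Sabouraud dextrose agar at 30 °C for 4-14 days. Conidia are harvested in 0.85% NaCl/0.05% Tween 80, counted by hemocytometer, and diluted to 0.5 × 10³ to 2.5 × 10³ CFU/mL. Cultures incubated at 30 °C for 48-72 h until the control grows. MIC80 read visually against the growth control.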

[58] = tested on: Rhizopus arrhizus; assay: Minimum inhibitory concentration required to inhibit 100% inoculum of Rhizopus arrhizus 117.89; assay type: functional
[59] = tested on: Rhizopus arrhizus; assay: Minimum inhibitory concentration required to inhibit 80% inoculum of Rhizopus arrhizus 117.89; assay type: functional; outline: as §4
[60] = tested on: Rhizopus arrhizus; assay: Minimum fungicidal concentration against Rhizopus arrhizus 117.89; assay type: functional; outline: as §1
[61] = tested on: Cryptococcus neoformans; assay: Minimum inhibitory concentration required to inhibit 80% inoculum of Cryptococcus neoformans H99; assay type: functional
Outline: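 Broth macrodilution following NCCLS M27-T, drug dilutions 100 to 0.09 µg/mL, in RPMI 1640 with glutamine, no bicarbonate, MOPS 0.165 M, pH 7.0. Inoculum grown at 35 °C, 0.5 × 10³ to 2.5 × 10³ CFU/mL, incubated at 35 °C and interpreted at […]. MIC80 is the lowest concentration with turbidity […] of the growth control.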

Cl.Cl.N=C(N)Nc1ccc(-c2ccc(-c3ccc(NC(=N)N)cc3Cl)o2)c(Cl)c1
4 µg/mL: MIC [5]
26.1: ΔTm [6]
100 µg/mL: MFC [1] | MIC [2] | MFC [3]
10 µg/mL: MIC [4]
4.7: ΔTm [7]

CO[C@H]1/C=C/O[C@@]2(C)Oc3c(C)c(O)c4c(O)c(c(/C=N/N5CCN(C)CC5)c(O)c4c3C2=O)NC(=O)/C(C)=C\C=C\[C@H](C)[C@H](O)[C@@H](C)[C@@H](O)[C@@H](C)[C@H](OC(C)=O)[C@@H]1C [RIFAMPIN]
0.062 µg/mL: MIC [5]

Cc1ccc(C(=N)Nc2ccc(-c3ccc(-c4ccc(NC(=N)c5ccc(C)cn5)cc4C)o3)c(C)c2)nc1
1.58 µg/mL: MIC [49]
3.15 µg/mL: MIC [48]
3.12 µg/mL: MIC [13] | MIC [14] | MIC [17] | MIC [29] | MIC [30] | MIC [31] | MFC [32] | MFC [35] | MIC [45] | MIC [46] | MIC [57]
2 µg/mL: MIC [5]
≤ 1 µg/mL: MIC [4]
25 µg/mL: MFC [36] | MFC [38]
0.78 µg/mL: MIC [39] | MIC [52] | MIC [59]
10.8: ΔTm [7]
24.3: ΔTm [6]
50 µg/mL: MIC [8] | MIC [9] | MIC [10] | MIC [11] | MIC [12] | MIC [15] | MIC [26] | MIC [27] | MFC [55] | MIC [56]
6.25 µg/mL: MIC [28] | MFC [33]
> 100 µg/mL: MFC [1] | MFC [18] | MFC [19] | MFC [20] | MFC [21] | MFC [22] | MFC [23] | MFC [24] | MFC [25] | MFC [34] | MFC [37] | MFC [54]
10 µg/mL: MIC [2] | MIC [16] | MFC [3]
0.79 µg/mL: MIC [41]
1.56 µg/mL: MIC [40] | MIC [42] | MIC [43] | MIC [44] | MIC [47] | MIC [50] | MIC [51] | MIC [53] | MIC [58] | MFC [60] | MIC [61]
